Columns and labels:
Type in all cases: tissue-based
[1] = substrate: CC(=O)Nc1ccc(S)cc1; assay: (§1) Apparent binding constant for purified human kidney TPMT
Procedure, shortened: (§2)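 Enzyme purified >300-fold from human kidney (100000g supernatant, ammonium sulfate, DEAE-A25, Sephadex G-100). The thiophenol replaced 6-MP as methyl acceptor, with 25 μM [14C-methyl]AdoMet at pH 6.7 and 37 °C for 30 min. Stopped with borate pH 10, extracted, scintillation counted. Five or more concentrations near Km in triplicate, at least twice. Apparent Km by Wilkinson method, averaged.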

[2] = substrate: Sc1ccc(Cl)cc1; assay: as §1; procedure, shortened: as §2
[3] = substrate: O=[N+]([O-])c1ccc(S)cc1; assay: as §1; procedure, shortened: as §2
[4] = substrate: COc1cccc(S)c1; assay: as §1; procedure, shortened: as §2
[5] = substrate: O=C(O)c1ccccc1S; assay: as §1; procedure, shortened: as §2
[6] = substrate: COc1ccc(S)cc1; assay: as §1; procedure, shortened: as §2
[7] = substrate: Fc1ccc(S)cc1; assay: as §1; procedure, shortened: as §2
[8] = substrate: Cc1ccc(S)cc1; assay: as §1; procedure, shortened: as §2
[9] = substrate: Sc1ccc(Br)cc1; assay: as §1; procedure, shortened: as §2
[10] = substrate: Sc1cccc(Cl)c1; assay: as §1; procedure, shortened: as §2
[11] = substrate: Nc1ccccc1S; assay: as §1; procedure, shortened: as §2
[12] = substrate: Sc1ccccc1; assay: as §1; procedure, shortened: as §2
[13] = substrate: Sc1ccccc1Br; assay: as §1; procedure, shortened: as §2
[14] = substrate: COc1ccccc1S; assay: as §1; procedure, shortened: as §2

B1: Thiopurine S-methyltransferase (Homo sapiens), P51580 (protein)
chain: MDGTRTSLDIEEYSDTEVQKNQVLTLEEWQDKWVNGKTAFHQEQGHQLLKKHLDTFLKGKSGLRVFFPLCGKAVEMKWFADRGHSVVGVEISELGIQEFFTEQNLSYSEEPITEIPGTKVFKSSSGNISLYCCSIFDLPRTNIGKFDMIWDRGALVAINPGDRKCYADTMFSLLGKKFQYLLCVLSYDPTKHPGPPFYVPHAEIERLFGKICNIRCLEKVDAFEERHKSWGIDCLFEKLYLLTEK
[1]
  Km: 2.1 µM
[2]
  Km: 3.6 µM
[3]
  Km: 6.5 µM
[4]
  Km: 2.1 µM
[5]
  Km: 7.8 µM
[6]
  Km: 3.2 µM
[7]
  Km: 5.6 µM
[8]
  Km: 5.9 µM
[9]
  Km: 4.8 µM
[10]
  Km: 2.4 µM
[11]
  Km: 2.5 µM
[12]
  Km: 3.9 µM
[13]
  Km: 0.8 µM
[14]
  Km: 2.6 µM

— ChEMBL document CHEMBL1123412, “Thiopurine methyltransferase: structure-activity relationships for benzoic acid inhibitors and thiophenol substrates” (J Med Chem, 1986)
